# Results published in ChEMBL document CHEMBL2029249, “N-Methyl-3-(tetrahydro-2H-pyran-4-yl)-2,3,4,9-tetrahydro-1H-carbazole-6-carboxamides as a novel class of cannabinoid receptors agonists with low CNS penetration” (Bioorg Med Chem Lett, 2012).
# How the values were obtained:
# Cannabinoid receptor 2 = Cannabinoid receptor 2 (Homo sapiens, UniProt P34972); assay: Binding affinity to human CB2 receptor
# Cannabinoid receptor 1 [1] = target: T1, Cannabinoid receptor 1 (Homo sapiens, UniProt P21554); assay: Agonist activity at human CB1 receptor expressed in HEK293 cells assessed as [35S]GTPgamma binding relative to WIN55212-2; assay type: functional, cell-based
# Procedure, shortened: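 GTPγ35S binding on membranes from HEK293 EBNA cells stably transfected with cloned human CB1; Emax relative to WIN55,212-2 as reference agonist; means of at least three measurements.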
# [2] = Intrinsic clearance in human liver microsomes at 1 uM in presence of NADPH; assay type: ADME, Microsome; details: read-out: CLH
# [3] = Thermodynamic solubility of the compound at pH 7.4; details: buffer
# Cannabinoid receptor 1 [4] = target: T1, Cannabinoid receptor 1; assay: Agonist activity at human CB1 receptor expressed in HEK293 cells assessed as [35S]GTPgamma binding; assay type: functional, cell-based
# [5] = Ratio of drug level in brain to plasma in rat by microdialysis assay
# Cannabinoid receptor 1 [6] = target: T1, Cannabinoid receptor 1; assay: Displacement of [3H]CP55940 from human CB1 receptor expressed in HEK293 cells; assay type: cell-based
# [7] = Apparent permeability from apical to basal side of human Caco2 cells at 10 uM; details: Caco-2
# [8] = target: Voltage-gated inwardly rectifying potassium channel KCNH2 (Homo sapiens, UniProt Q12809)
# [9] = Terminal half life in Sprague-Dawley rat at 2 umol/kg, iv; assay type: ADME, organism-based; details: in vivo, read-out: beta t1/2 (converted)
# [10] = Volume of distribution at steady state in Sprague-Dawley rat at 2 umol/kg, iv; assay type: ADME, organism-based; details: in vivo, read-out: Vdss
# [11] = Clearance in Sprague-Dawley rat at 2 umol/kg, iv; assay type: ADME, organism-based; details: in vivo
# [12] = Tmax in Sprague-Dawley rat at 9 umol/kg, po; assay type: ADME, organism-based; details: in vivo
# [13] = Cmax in Sprague-Dawley rat at 9 umol/kg, po; assay type: ADME, organism-based; set-up: dose 9 umol/kg, route oral; details: in vivo
# [14] = Oral bioavailability in Sprague-Dawley rat at 9 umol/kg; assay type: ADME, organism-based; details: in vivo
# [15] = Plasma protein binding in Sprague-Dawley rat; assay type: ADME, cell-free; details: read-out: PPB (converted)
# Cytochrome P450 1A2 = target: T2, Cytochrome P450 1A2 (Homo sapiens, UniProt P05177); assay: Inhibition of CYP1A2 in human liver microsomes; assay type: ADME, Microsome
# T2 sequence (P05177 whole entry): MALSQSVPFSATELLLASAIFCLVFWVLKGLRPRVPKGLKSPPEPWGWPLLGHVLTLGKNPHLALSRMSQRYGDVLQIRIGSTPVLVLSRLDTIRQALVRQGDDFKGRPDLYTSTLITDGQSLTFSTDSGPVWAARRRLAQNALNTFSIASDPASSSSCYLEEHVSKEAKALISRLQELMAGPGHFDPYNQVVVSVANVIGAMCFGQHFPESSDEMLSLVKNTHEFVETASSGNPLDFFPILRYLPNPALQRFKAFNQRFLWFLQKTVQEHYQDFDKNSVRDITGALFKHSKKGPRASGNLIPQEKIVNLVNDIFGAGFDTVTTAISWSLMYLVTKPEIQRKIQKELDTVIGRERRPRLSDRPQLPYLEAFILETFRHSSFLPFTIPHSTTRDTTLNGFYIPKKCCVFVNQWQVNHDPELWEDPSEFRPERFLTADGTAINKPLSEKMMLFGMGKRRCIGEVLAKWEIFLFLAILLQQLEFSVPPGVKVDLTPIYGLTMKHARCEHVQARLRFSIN
# Cytochrome P450 2C9 = Cytochrome P450 2C9 (Homo sapiens, UniProt P11712); assay: Inhibition of CYP2C9 in human liver microsomes; assay type: ADME, Microsome
# Cytochrome P450 2C19 = Cytochrome P450 2C19 (Homo sapiens, UniProt P33261); assay: Inhibition of CYP2C19 in human liver microsomes; assay type: ADME, Microsome
# Procedure, shortened: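 IC50 determined in human liver microsomes as part of a five-isoform panel (CYP1A2, CYP2C9, CYP2C19, CYP2D6, CYP3A4) to assess drug-interaction potential.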
# Cytochrome P450 2D6 = Cytochrome P450 2D6 (Homo sapiens, UniProt P10635); assay: Inhibition of CYP2D6 in human liver microsomes; assay type: ADME, Microsome
# Cytochrome P450 3A4 = Cytochrome P450 3A4 (Homo sapiens, UniProt P08684); assay: Inhibition of CYP3A4 in human liver microsomes; assay type: ADME, Microsome
# Rattus norvegicus = assay: Analgesic activity in sc dosed rat assessed as reversal of carrageenan-induced heat hyperalgesia; assay type: functional, organism-based
# Procedure, shortened: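 Rat carrageenan inflammatory pain model; reversal of heat hyperalgesia after subcutaneous dosing at 10, 30 and 100 µmol/kg.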
# Plasma [16] = assay: Plasma concentration in rat carrageenan inflammatory pain model at 10 umol/kg, sc; assay type: ADME, cell-free
# Procedure, shortened: (§1)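 Rats in carrageenan inflammatory pain model dosed sc at 10, 30 or 100 µmol/kg; total plasma and brain levels by protein precipitation with ACN (brain homogenised first), centrifugation 9000g, 30 min, 4 °C, then reversed-phase LC-electrospray MS/MS against a serial-dilution calibration curve.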
# Plasma [17] = assay: Plasma concentration in rat carrageenan inflammatory pain model at 30 umol/kg, sc; assay type: ADME, cell-free; procedure, shortened: as §1
# Plasma [18] = assay: Plasma concentration in rat carrageenan inflammatory pain model at 100 umol/kg, sc; assay type: ADME, cell-free; procedure, shortened: as §1
# Brain = assay: Drug uptake in carrageenan inflammatory pain model of rat brain at 10 to 100 umol/kg, sc; assay type: ADME, organism-based; details: in vivo; procedure, shortened: as §1
# [19] = Intrinsic clearance in rat liver microsomes; assay type: ADME, Microsome; details: read-out: CLH
# Procedure, shortened: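 Rat liver microsomes; intrinsic clearance expressed per mg microsomal protein.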
# T1 sequence (P21554 whole entry): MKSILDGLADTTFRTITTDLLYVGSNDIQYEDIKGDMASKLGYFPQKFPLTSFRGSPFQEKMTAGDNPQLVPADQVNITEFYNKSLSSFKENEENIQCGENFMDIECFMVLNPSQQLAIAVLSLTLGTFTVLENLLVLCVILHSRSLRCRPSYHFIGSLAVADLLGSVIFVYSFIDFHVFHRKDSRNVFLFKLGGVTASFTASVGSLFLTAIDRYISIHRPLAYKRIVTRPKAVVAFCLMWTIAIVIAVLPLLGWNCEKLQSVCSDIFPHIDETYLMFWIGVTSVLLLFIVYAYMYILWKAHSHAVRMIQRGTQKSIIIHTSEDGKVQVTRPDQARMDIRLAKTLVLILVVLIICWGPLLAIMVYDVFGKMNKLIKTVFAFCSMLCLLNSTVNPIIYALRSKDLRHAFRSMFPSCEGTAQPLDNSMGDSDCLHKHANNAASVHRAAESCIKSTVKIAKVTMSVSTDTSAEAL
# Sequence of Cannabinoid receptor 2 (P34972 whole entry): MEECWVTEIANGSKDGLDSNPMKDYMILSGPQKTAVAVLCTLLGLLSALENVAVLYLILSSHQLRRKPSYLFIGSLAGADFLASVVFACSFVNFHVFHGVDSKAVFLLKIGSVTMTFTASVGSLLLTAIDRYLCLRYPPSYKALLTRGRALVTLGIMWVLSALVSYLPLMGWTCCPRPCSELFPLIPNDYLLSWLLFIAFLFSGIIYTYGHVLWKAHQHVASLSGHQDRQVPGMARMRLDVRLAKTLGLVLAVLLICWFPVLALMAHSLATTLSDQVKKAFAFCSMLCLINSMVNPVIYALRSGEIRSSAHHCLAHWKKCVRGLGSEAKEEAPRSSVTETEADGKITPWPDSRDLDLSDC
# Sequence of Voltage-gated inwardly rectifying potassium channel KCNH2 (Q12809 whole entry): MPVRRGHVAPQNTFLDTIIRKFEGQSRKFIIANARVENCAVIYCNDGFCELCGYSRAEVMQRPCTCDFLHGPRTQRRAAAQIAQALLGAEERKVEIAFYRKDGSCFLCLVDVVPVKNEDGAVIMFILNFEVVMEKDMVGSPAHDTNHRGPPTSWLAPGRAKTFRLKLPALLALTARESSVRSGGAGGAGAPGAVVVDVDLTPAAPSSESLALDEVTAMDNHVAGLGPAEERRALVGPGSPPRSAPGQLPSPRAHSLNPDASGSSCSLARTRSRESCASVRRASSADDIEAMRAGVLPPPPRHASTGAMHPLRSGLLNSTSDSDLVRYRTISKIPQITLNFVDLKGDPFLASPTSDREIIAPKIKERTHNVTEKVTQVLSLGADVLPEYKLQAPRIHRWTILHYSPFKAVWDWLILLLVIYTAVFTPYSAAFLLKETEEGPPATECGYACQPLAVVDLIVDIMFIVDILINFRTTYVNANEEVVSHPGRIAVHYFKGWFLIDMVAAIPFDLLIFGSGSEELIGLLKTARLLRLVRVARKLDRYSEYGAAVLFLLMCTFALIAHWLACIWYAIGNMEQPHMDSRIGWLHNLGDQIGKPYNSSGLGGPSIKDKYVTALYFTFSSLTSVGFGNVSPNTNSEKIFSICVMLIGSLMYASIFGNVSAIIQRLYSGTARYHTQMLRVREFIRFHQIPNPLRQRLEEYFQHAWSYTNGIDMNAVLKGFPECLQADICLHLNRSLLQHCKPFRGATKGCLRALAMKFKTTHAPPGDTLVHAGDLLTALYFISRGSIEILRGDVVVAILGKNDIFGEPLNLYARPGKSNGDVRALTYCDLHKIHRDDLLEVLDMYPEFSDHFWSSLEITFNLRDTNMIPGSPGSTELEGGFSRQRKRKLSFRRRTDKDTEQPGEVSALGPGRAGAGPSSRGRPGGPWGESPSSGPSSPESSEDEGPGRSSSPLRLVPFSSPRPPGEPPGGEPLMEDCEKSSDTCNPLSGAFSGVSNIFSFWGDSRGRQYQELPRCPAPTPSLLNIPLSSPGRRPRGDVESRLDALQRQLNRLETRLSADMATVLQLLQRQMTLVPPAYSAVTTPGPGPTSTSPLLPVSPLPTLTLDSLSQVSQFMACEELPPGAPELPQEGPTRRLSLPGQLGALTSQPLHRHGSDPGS
# Sequence of Cytochrome P450 3A4 (P08684 whole entry): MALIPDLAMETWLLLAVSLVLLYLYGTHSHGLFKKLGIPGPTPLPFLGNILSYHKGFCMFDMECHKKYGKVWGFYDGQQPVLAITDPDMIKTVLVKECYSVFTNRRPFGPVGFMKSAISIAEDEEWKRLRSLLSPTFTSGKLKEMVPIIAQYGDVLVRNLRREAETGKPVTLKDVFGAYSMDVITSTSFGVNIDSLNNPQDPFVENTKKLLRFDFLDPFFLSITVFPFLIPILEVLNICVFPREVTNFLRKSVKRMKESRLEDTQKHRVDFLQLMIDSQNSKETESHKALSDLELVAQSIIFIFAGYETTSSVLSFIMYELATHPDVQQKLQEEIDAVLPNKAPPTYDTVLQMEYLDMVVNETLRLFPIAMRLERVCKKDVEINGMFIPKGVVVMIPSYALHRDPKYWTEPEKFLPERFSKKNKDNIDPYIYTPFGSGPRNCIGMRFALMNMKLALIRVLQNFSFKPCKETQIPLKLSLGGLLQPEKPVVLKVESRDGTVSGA
# Sequence of Cytochrome P450 2C9 (P11712 whole entry): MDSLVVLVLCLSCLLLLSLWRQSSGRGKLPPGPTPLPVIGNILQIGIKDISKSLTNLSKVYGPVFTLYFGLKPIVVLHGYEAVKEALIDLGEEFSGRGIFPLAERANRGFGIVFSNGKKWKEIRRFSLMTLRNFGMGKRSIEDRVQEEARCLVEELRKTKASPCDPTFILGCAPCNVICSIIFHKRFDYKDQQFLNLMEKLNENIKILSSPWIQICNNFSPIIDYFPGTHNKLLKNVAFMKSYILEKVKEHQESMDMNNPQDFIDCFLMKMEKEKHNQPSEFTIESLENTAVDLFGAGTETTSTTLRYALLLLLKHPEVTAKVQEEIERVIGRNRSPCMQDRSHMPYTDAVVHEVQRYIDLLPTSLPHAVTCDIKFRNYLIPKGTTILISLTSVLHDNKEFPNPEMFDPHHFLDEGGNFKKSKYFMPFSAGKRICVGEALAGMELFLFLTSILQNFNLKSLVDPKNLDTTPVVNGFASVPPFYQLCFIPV
# Sequence of Cytochrome P450 2C19 (P33261 whole entry, canonical isoform): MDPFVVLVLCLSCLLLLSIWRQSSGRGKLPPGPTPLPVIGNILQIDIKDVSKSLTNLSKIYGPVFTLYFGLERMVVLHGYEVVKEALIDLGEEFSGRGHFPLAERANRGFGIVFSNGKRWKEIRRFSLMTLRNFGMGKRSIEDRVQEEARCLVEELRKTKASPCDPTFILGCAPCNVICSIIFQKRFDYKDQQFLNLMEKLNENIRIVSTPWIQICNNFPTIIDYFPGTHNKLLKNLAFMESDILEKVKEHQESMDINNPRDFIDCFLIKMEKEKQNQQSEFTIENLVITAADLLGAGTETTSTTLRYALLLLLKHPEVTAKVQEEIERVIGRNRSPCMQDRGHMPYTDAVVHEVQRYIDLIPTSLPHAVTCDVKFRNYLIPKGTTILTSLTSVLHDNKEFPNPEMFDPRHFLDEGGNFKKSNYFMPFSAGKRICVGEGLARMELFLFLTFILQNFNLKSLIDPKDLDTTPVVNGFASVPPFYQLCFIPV
# Sequence of Cytochrome P450 2D6 (P10635 whole entry): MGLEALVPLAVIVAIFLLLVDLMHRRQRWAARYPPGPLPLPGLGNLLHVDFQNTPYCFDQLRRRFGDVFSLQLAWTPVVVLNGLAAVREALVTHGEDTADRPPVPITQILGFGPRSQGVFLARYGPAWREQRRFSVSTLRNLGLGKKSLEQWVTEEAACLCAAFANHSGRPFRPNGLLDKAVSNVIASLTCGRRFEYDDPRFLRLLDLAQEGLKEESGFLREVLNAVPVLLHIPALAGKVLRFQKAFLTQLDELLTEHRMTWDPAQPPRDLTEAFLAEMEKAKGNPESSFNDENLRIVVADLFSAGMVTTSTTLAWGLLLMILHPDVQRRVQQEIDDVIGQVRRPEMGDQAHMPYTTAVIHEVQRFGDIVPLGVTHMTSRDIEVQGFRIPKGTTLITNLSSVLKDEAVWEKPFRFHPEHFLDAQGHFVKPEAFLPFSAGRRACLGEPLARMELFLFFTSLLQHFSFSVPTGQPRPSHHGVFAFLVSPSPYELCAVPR
structure (smiles),measurement,setting,value
CN(CC(=O)NC1CC1)C(=O)c1ccc2c(c1)c1c(n2C)CCC(C2CCOCC2)C1 (racemic),Ki,Cannabinoid receptor 2,26.3 nM
same,Emax,Cannabinoid receptor 1 [1],121%
same,microsomal CLint at 1 µM,[2],37 µL/min/mg
same,solubility thermodynamic,[3],108 µM
CCN(CC(=O)NCCF)C(=O)c1ccc2c(c1)c1c(n2C)CC[C@@H](C2CCOCC2)C1,EC50,Cannabinoid receptor 1 [4],9.8 nM
same,Emax,Cannabinoid receptor 1 [1],107%
same,microsomal CLint at 1 µM,[2],33 µL/min/mg
same,solubility thermodynamic,[3],71 µM
same,Kp,[5],0.068
CCN(CC(=O)NC1CC1)C(=O)c1ccc2c(c1)c1c(n2C)CC[C@@H](C2CCOCC2)C1,Ki,Cannabinoid receptor 1 [6],4.2 nM
same,EC50,Cannabinoid receptor 1 [4],1.9 nM
same,Emax,Cannabinoid receptor 1 [1],106%
same,microsomal CLint at 1 µM,[2],36 µL/min/mg
same,solubility thermodynamic,[3],30 µM
same,Papp A→B at 10 µM,[7],23 ×10⁻⁶ cm/s
same,Kp,[5],0.09
CN(CCCC(=O)NCCF)C(=O)c1ccc2c(c1)c1c(n2C)CC[C@@H](C2CCOCC2)C1,EC50,Cannabinoid receptor 1 [4],12.9 nM
same,Emax,Cannabinoid receptor 1 [1],108%
same,microsomal CLint at 1 µM,[2],50 µL/min/mg
same,solubility thermodynamic,[3],470 µM
same,Kp,[5],0.02
CNC(=O)CCCN(C)C(=O)c1ccc2c(c1)c1c(n2C)CCC(C2CCOCC2)C1 (racemic),Emax,Cannabinoid receptor 1 [1],121%
same,microsomal CLint at 1 µM,[2],27 µL/min/mg
same,solubility thermodynamic,[3],1550 µM
CN(CCC(=O)NC1CC1)C(=O)c1ccc2c(c1)c1c(n2C)CCC(C2CCOCC2)C1 (configuration not stated),solubility thermodynamic,[3],523 µM
CCNC(=O)CC[C@@H](CO)N(C)C(=O)c1ccc2c(c1)c1c(n2C)CC[C@@H](C2CCOCC2)C1,Emax,Cannabinoid receptor 1 [1],126%
same,microsomal CLint at 1 µM,[2],21 µL/min/mg
same,Kp,[5],0.011
CONC(=O)CCCN(C)C(=O)c1ccc2c(c1)c1c(n2C)CC[C@@H](C2CCOCC2)C1,Emax,Cannabinoid receptor 1 [1],104%
same,microsomal CLint at 1 µM,[2],36 µL/min/mg
same,solubility thermodynamic,[3],1330 µM
same,IC50,[8],> 33000 nM
CCCCCOc1ccc(C(=O)c2cccc3ccccc23)c2ccccc12,Emax,Cannabinoid receptor 1 [1],112%
same,Kp,[5],0.29
CNC(=O)CCCN(C)C(=O)c1ccc2c(c1)c1c(n2C)CC[C@@H](C2CCOCC2)C1,Ki,Cannabinoid receptor 1 [6],29.3 nM
same,Ki,Cannabinoid receptor 2,15.5 nM
same,EC50,Cannabinoid receptor 1 [4],51.4 nM
same,Emax,Cannabinoid receptor 1 [1],116%
same,microsomal CLint at 1 µM,[2],26 µL/min/mg
same,solubility thermodynamic,[3],1120 µM
same,Papp A→B at 10 µM,[7],12 ×10⁻⁶ cm/s
same,half-life,[9],2.4 h
same,Vd,[10],0.3 L/kg
same,clearance,[11],2.8 mL/min/kg
same,Tmax,[12],2.2 h
same,Cmax,[13],6.3 µM
same,bioavailability,[14],100%
same,fraction unbound,[15],0.021
same,INH,Cytochrome P450 1A2,> 20 µM
same,IC50,Cytochrome P450 2C9,7000 nM
same,INH,Cytochrome P450 2C19,> 20 µM
same,INH,Cytochrome P450 2D6,> 20 µM
same,INH,Cytochrome P450 3A4,> 20 µM
same,Activity,Rattus norvegicus,Dose-dependent effect
same,concentration,Plasma [16],6.9 µM
same,concentration,Plasma [17],9.1 µM
same,concentration,Plasma [18],50.7 µM
same,Drug uptake,Brain,Not Active
same,microsomal CLint,[19],61 µL/min/mg
same,Kp,[5],0.02
CCN(CCCC(=O)NCCO)C(=O)c1ccc2c(c1)c1c(n2C)CC[C@@H](C2CCOCC2)C1,Emax,Cannabinoid receptor 1 [1],113%
same,microsomal CLint at 1 µM,[2],38 µL/min/mg
same,solubility thermodynamic,[3],760 µM
same,Kp,[5],< 0.02
same,IC50,[8],> 33000 nM
CN(CCCC(=O)NCC#N)C(=O)c1ccc2c(c1)c1c(n2C)CC[C@@H](C2CCOCC2)C1,Emax,Cannabinoid receptor 1 [1],110%
same,microsomal CLint at 1 µM,[2],42 µL/min/mg
same,solubility thermodynamic,[3],300 µM
CCS(=O)(=O)n1c2c(c3cc(C(=O)N4CCC(C)CC4)ccc31)CN(C1CCOCC1)CC2,Emax,Cannabinoid receptor 1 [1],120%
same,solubility thermodynamic,[3],> 1030 µM
same,Papp A→B at 10 µM,[7],13 ×10⁻⁶ cm/s
same,Kp,[5],0.07
